Activity calls are given as the source filed them. No cut-off for these calls is given here.
Columns and labels:
[1] = biological target: T1, Prostaglandin G/H synthase 1 (Mus musculus) (UniProt P22437); assay: Inhibition of COX-1 in mouse J774 cells using arachidonic acid as substrate assessed as inhibition of prostaglandin E2 production at 10 uM preincubated for 15 mins followed by substrate addition measured after 30 mins by RIA; type: cell-based
T1 sequence (whole entry): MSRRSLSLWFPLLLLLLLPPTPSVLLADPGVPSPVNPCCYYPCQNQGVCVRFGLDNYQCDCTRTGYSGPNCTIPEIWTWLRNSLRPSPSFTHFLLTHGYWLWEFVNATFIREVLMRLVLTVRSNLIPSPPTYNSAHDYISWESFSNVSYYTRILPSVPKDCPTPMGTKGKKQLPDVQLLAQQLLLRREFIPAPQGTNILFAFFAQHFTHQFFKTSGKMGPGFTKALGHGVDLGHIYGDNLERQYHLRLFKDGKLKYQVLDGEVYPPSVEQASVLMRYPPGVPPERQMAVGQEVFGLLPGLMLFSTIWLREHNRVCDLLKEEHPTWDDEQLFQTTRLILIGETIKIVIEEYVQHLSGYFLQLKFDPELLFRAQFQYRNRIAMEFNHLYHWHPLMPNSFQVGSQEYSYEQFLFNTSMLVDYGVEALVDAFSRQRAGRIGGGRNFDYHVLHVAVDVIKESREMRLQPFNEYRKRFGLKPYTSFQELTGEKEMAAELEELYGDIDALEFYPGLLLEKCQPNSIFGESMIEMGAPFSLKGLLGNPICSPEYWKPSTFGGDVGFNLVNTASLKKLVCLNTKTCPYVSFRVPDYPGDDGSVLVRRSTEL
Method in brief: (§1)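 J774 murine macrophages pretreated 15 min with compound (10 µM; lower concentrations 0.01–1 µM where needed), then incubated 30 min at 37 °C with 15 µM arachidonic acid; supernatant PGE2 measured by RIA. Triplicate wells, mean of three experiments of percent inhibition versus control; IC50 by sigmoidal fit.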

J774 = assay: Selectivity index, ratio of IC50 for COX-1 to IC50 for COX-2 in mouse J774 cells; type: cell-based
Method in brief: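 J774 macrophages stimulated 24 h with E. coli LPS (10 µg/mL) to induce COX-2, with or without compound (0.01–10 µM); supernatant PGE2 by RIA. Triplicate wells, three experiments, percent inhibition versus control, IC50 by sigmoidal fit; selectivity as COX-1/COX-2 IC50 ratio.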

Mus musculus [2] = assay: Analgesic activity in Swiss albino mouse assessed as reduction of acetic acid-induced writhing at 3 mg/kg, po measured every 10 mins after 5 mins of administration relative to control; type: functional; set-up: scale not given: the % may be the effect or the level left
Method in brief: (§2)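 Male Swiss albino mice (23–25 g), compound given orally in CMC vehicle; writhing induced by 0.6% acetic acid (10 mL/kg) ip. Stretching movements counted for 10 min, starting 5 min after administration; percent reduction versus CMC-treated animals.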

[3] = biological target: T2, Prostaglandin G/H synthase 2 (Mus musculus, UniProt Q05769); assay: Inhibition of LPS-induced COX-2 in mouse J774 cells using arachidonic acid as substrate assessed as inhibition of prostaglandin E2 production preincubated for 15 mins followed by substrate addition measured after 30 mins by RIA; type: cell-based
T2 sequence (Q05769 whole entry): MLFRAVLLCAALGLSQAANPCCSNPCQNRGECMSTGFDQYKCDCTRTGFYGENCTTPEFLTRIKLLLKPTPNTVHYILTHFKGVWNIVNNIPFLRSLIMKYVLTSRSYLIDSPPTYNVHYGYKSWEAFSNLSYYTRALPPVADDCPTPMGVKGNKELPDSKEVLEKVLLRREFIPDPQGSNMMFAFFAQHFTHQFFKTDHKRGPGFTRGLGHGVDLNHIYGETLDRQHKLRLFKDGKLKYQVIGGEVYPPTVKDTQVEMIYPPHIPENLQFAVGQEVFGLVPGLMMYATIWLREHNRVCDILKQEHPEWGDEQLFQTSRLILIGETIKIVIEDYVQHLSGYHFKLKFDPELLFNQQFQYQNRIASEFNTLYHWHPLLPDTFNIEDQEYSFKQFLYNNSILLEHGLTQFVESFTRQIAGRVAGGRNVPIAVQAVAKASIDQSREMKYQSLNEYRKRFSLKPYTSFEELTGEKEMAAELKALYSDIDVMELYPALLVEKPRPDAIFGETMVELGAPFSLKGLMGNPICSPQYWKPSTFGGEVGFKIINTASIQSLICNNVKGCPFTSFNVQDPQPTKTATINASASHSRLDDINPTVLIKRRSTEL

[4] = biological target: T3, Prostaglandin G/H synthase 1 (Mus musculus, UniProt P22437); assay: Inhibition of COX-1 in mouse J774 cells using arachidonic acid as substrate assessed as inhibition of prostaglandin E2 production preincubated for 15 mins followed by substrate addition measured after 30 mins by RIA; type: cell-based; method in brief: as §1
T3 sequence (P22437 whole entry): T1 sequence (whole entry)

Mus musculus [5] = assay: Analgesic activity in Swiss albino mouse assessed as reduction of acetic acid-induced writhing at 20 mg/kg, po measured every 10 mins after 5 mins of administration relative to control; type: functional; set-up: scale not given: the % may be the effect or the level left; method in brief: as §2
Mus musculus [6] = assay: Analgesic activity in Swiss albino mouse assessed as reduction of acetic acid-induced writhing at 10 mg/kg, po measured every 10 mins after 5 mins of administration relative to control; type: functional; set-up: scale not given: the % may be the effect or the level left; method in brief: as §2
Mus musculus [7] = assay: Analgesic activity in po dosed Swiss albino mouse assessed as reduction of acetic acid-induced writhing measured every 10 mins after 5 mins of administration; type: functional, organism-based; method in brief: as §2
[8] = biological target: T4, Prostaglandin G/H synthase 2 (Mus musculus) (UniProt Q05769); assay: Inhibition of LPS-induced COX-2 in mouse J774 cells using arachidonic acid as substrate assessed as inhibition of prostaglandin E2 production at 10 uM preincubated for 15 mins followed by substrate addition measured after 30 mins by RIA; type: cell-based
T4 sequence (whole entry): T2 sequence (Q05769 whole entry)

Thoracic aorta [9] = assay: Ex vivo vasorelaxant activity in Wistar rat endothelium thoracic aortic ring assessed as reduction of KCl-induced contraction in presence of guanylate cyclase inhibitor ODQ; type: functional
Method in brief: (§3)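 Endothelium-denuded thoracic aortic rings from male Wistar rats (250–350 g) in oxygenated Tyrode-type buffer at 37 °C, isometric tension recording. Rings precontracted with 30 mM KCl, then 3-fold increasing compound concentrations (1 nM–10 µM) added, also with 1 µM ODQ preincubated. Emax as % of KCl tone; pIC50; mean ± SE of 6–10 experiments.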

Liver [10] = assay: Induction of nitric oxide production in Wistar rat liver homogenate assessed as nitrate level at 1 mM after 1 to 150 mins; type: functional, tissue-based
Liver [11] = assay: Induction of nitric oxide production in Wistar rat liver homogenate assessed as NOx level at 1 mM; type: functional, tissue-based; conditions: TDE = time-dependent effect
Liver [12] = assay: Induction of nitric oxide production in Wistar rat liver homogenate assessed as nitrite level at 1 mM; type: functional, tissue-based; conditions: TDE = time-dependent effect
Liver [13] = assay: Induction of nitric oxide production in Wistar rat liver homogenate assessed as NOx level at 1 mM after 1 to 150 mins; type: functional, tissue-based
Liver [14] = assay: Induction of nitric oxide production in Wistar rat liver homogenate assessed as nitrite level at 1 mM after 1 to 150 mins; type: functional, tissue-based
Liver [15] = assay: Induction of nitric oxide production in Wistar rat liver homogenate assessed as nitrate level at 1 mM; type: functional, tissue-based; conditions: TDE = time-dependent effect
Thoracic aorta [16] = assay: Ex vivo vasorelaxant activity in Wistar rat endothelium thoracic aortic ring assessed as reduction of KCl-induced contraction at 0.001 uM to 10 uM relative to control; type: functional; method in brief: as §3
Thoracic aorta [17] = assay: Ex vivo vasorelaxant activity in Wistar rat endothelium thoracic aortic ring assessed as reduction of KCl-induced contraction; type: functional, tissue-based; method in brief: as §3
Mus musculus [18] = assay: Analgesic activity in Swiss albino mouse assessed as reduction of acetic acid-induced writhing at 40 mg/kg, po measured every 10 mins after 5 mins of administration relative to control; type: functional; set-up: scale not given: the % may be the effect or the level left; method in brief: as §2
Mus musculus [19] = assay: Antihyperalgesic activity in Swiss albino mouse assessed as reduction in carrageenan-induced inflammation at 10 mg/kg, po after 60 mins relative to control; type: functional; set-up: scale not given: the % may be the effect or the level left
Mus musculus [20] = assay: Antihyperalgesic activity in Swiss albino mouse assessed as reduction in carrageenan-induced inflammation at 10 mg/kg, po after 30 mins relative to control; type: functional; set-up: scale not given: the % may be the effect or the level left
Mus musculus [21] = assay: Antihyperalgesic activity in Swiss albino mouse assessed as reduction in carrageenan-induced inflammation at 10 mg/kg, po after 90 mins relative to control; type: functional; set-up: scale not given: the % may be the effect or the level left
Mus musculus [22] = assay: Antiinflammatory activity in Swiss albino mouse assessed as reduction in carrageenan-induced paw edema at 10 mg/kg, po relative to control; type: functional; set-up: scale not given: the % may be the effect or the level left
Method in brief: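 Intraplantar carrageenan, compound po in CMC; volume of right hind paw measured 4 h after carrageenan injection and compared with saline/carrageenan-treated controls; percent oedema reduction.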

Mus musculus [23] = assay: Antihyperalgesic activity in Swiss albino mouse assessed as reduction in carrageenan-induced inflammation at 10 mg/kg, po after 120 mins relative to control; type: functional; set-up: scale not given: the % may be the effect or the level left
[24] = biological target: Prostaglandin G/H synthase 1 (Homo sapiens, UniProt P23219); assay: Inhibition of COX-1 in human whole blood assessed as thromboxane B2 production by RIA
Prostaglandin G/H synthase 1 (Homo sapiens, UniProt P23219), sequence (P23219 whole entry): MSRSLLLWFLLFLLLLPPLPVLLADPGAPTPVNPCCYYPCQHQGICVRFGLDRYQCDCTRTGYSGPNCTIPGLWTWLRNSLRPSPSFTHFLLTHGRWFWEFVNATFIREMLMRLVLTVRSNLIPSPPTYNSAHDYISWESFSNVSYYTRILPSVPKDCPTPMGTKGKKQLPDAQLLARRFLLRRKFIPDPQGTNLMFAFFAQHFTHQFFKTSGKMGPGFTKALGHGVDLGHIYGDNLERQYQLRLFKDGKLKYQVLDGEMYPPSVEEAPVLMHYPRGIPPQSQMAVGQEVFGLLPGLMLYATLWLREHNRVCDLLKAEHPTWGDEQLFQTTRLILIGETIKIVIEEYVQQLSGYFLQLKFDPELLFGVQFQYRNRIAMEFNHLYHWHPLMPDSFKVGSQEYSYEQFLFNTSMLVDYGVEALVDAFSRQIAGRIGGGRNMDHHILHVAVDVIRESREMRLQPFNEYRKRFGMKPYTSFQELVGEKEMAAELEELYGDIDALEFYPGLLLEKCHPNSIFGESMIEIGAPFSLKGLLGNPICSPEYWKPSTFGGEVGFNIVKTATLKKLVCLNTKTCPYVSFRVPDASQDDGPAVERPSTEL

[25] = biological target: T5, Prostaglandin G/H synthase 2 (Homo sapiens, UniProt P35354); set-up: species or system Blood
T5 sequence (P35354 whole entry): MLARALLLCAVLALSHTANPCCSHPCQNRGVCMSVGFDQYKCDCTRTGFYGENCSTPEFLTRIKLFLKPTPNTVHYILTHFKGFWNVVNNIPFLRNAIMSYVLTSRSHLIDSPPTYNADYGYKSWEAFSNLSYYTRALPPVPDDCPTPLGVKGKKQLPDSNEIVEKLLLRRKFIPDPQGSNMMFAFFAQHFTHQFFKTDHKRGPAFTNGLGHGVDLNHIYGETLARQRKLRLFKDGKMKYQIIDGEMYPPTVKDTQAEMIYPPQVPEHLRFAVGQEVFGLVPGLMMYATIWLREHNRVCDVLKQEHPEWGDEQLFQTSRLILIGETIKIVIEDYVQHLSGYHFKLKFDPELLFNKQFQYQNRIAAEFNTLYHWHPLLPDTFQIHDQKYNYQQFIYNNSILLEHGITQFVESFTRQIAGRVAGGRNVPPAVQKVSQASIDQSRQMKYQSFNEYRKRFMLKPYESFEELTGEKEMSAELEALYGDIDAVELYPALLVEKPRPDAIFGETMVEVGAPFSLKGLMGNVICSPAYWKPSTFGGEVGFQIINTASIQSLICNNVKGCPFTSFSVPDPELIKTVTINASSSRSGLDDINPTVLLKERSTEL

| inhibition [1] | IC50 [3] | IC50 [4] | inhibition [8] | IC50 (Thoracic aorta [17]) | Compound | Ratio IC50 (J774) | Activity (Mus musculus [2]) | Activity (Mus musculus [5]) | Activity (Mus musculus [6]) | Activity (Mus musculus [7]) | Activity (Thoracic aorta [9]) | Emax (Thoracic aorta [16]) | also measured |
| --- | --- | --- | --- | --- | --- | --- | --- | --- | --- | --- | --- | --- | --- |
| 0% | 310 nM | > 10000 nM | 100% | – | Cc1c(CC(=O)NCCCO[N+](=O)[O-])cc(-c2ccc(S(C)(=O)=O)cc2)n1-c1ccc(F)cc1 | > 32 | 17% | 37% | 37% | Dose-dependent effect | – | – | – |
| – | – | – | – | 468 nM | COc1ccc2cc([C@H](C)C(=O)OCCCCO[N+](=O)[O-])ccc2c1 [NAPROXCINOD] | – | – | – | – | – | inactive | 68% | Activity (Liver [10]): 340 µM; Activity (Liver [11]): tde; Activity (Liver [12]): tde; Activity (Liver [13]): 368 µM; Activity (Liver [14]): 27.6 µM; Activity (Liver [15]): tde |
| 0% | 250 nM | > 10000 nM | 100% | 1660 nM | Cc1c(CC(=O)NCCCO[N+](=O)[O-])cc(-c2ccc(S(C)(=O)=O)cc2)n1-c1cccc(F)c1 | > 40 | – | 8.6% | 0% | Dose-dependent effect | inactive | 69% | Activity (Mus musculus [18]): 30% |
| – | – | – | – | – | Cc1ccc(-c2cc(C(F)(F)F)nn2-c2ccc(S(N)(=O)=O)cc2)cc1 [CELECOXIB] | – | – | – | 59% | Dose-dependent effect | – | – | Activity (Mus musculus [19]): 75%; Activity (Mus musculus [20]): 45%; Activity (Mus musculus [21]): 56%; Activity (Mus musculus [22]): 17%; Activity (Mus musculus [23]): 39% |
| 0% | – | > 10000 nM | 100% | – | Cc1c(CC(=O)NCCO)cc(-c2ccc(S(C)(=O)=O)cc2)n1-c1ccc(F)cc1 | > 33 | – | 61% | 37% | Dose-dependent effect | – | – | IC50 [24]: 1900 nM; IC50 [25]: 1400 nM |
| 6% | – | > 10000 nM | 89% | – | Cc1c(CC(=O)NC(CCO[N+](=O)[O-])C(=O)O)cc(-c2ccc(S(C)(=O)=O)cc2)n1-c1ccc(F)cc1 (racemic) | > 6.2 | 0% | 54% | 30% | Dose-dependent effect | inactive | – | – |

Reference: ChEMBL document CHEMBL3102735, “Enhancing the pharmacodynamic profile of a class of selective COX-2 inhibiting nitric oxide donors” (Bioorg Med Chem, 2014)
